This is an account of results in ChEMBL document CHEMBL1134408, “Antitumor agents. 207. Design, synthesis, and biological testing of 4beta-anilino-2-fluoro-4'-demethylpodophyllotoxin analogues as cytotoxic and antiviral agents” (2001).

One assay has as its system Human betaherpesvirus 5. Description: Inhibitory activity against human cytomegalovirus (HCMV). In kind it is functional. Conditions: read-out: ID50 (the source's name). A digest of the protocol: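 Confluent HEL fibroblasts infected with Towne strain CMV at 1–2 PFU/cell, with or without a drug dilution series. Antiviral effect read either as extracellular virus yield (day-6 supernatant titred by plaque assay on HEL, counted at 2 weeks) or as viral DNA by 32P-CMV-probe dot hybridization with scintillation counting of dots.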

The species entered for a further assay is Homo sapiens. Description: Cytotoxicity against HEL cells.
A further assay deals with CAKI-1. Description: GI values against CAKI-1 cells(renal carcinoma). In kind it is functional. Conditions: Homo sapiens.
The nature of assay [1]: GI values against KB cells (nasopharyngeal carcinoma). In kind it is functional. Conditions: Homo sapiens.
For the next assay, the system named is A549. Description: GI values against A549 cells (lung cancer). The format is functional. Conditions: Homo sapiens.
Assay [2] can be described thus: Selectivity index (ED50/ID50) value of the compound. The format is functional. A digest of the protocol: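 Ratio of ED50 for growing HEL cells (15-day trypan blue count) to ID50 against Towne strain CMV in HEL fibroblasts.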

As usually defined, the GI50 is the concentration giving 50% growth inhibition. High values mean lower sensitivity of the cells, low ones greater sensitivity of the cells. With `COc1cc([C@@H]2c3cc4c(cc3[C@@H](O[C@@H]3O[C@@H]5CO[C@@H](C)O[C@H]5[C@H](O)[C@H]3O)[C@H]3COC(=O)[C@H]23)OCO4)cc(OC)c1O` [ETOPOSIDE], the IC50 in the assay on Human betaherpesvirus 5 was determined as 1.03 µM. For the same compound, in the assay filed under Homo sapiens, the ED50 turned out to be 8.64 µM. Besides, the GI50 with CAKI-1 was 6.31 µM; in assay [1], 0.2 µM; in the assay with A549 it was 6.31 µM. Further, in assay [2], the SI turned out to be 8.4.
